PMC3709443 (Natural product communications, 2009)
Converted amounts (≈) assume the structure as drawn. Where two headings read alike, the source gives them in different places.

Columns and labels:
[1] = test system: P. falciparum D6 (chloroquine-sensitive clone); experiment: Antimalarial parasite LDH assay, D6 strain; assay type: cell-based, Plasmodium falciparum; conditions: for P. falciparum D6 IC50: chloroquine-sensitive clone, 72 h, pLDH readout; for IC50: Plasmodium falciparum, D6, 72 h, read-out: P. falciparum D6 IC50
[2] = test system: P. falciparum W2 (chloroquine-resistant clone); experiment: Antimalarial parasite LDH assay, W2 strain; assay type: cell-based, Plasmodium falciparum; conditions: for P. falciparum W2 IC50: chloroquine-resistant clone, 72 h, pLDH readout; for IC50: Plasmodium falciparum, W2, 72 h, read-out: P. falciparum W2 IC50
[3] = test system: VERO cells (monkey kidney fibroblasts); experiment: Cytotoxicity to VERO cells; assay type: cell-based; conditions: for VERO cells IC50: Table 2, maximum dose tested 4760 ng/mL; for IC50: Primates, Vero
[4] = test system: Leishmania donovani promastigotes; experiment: Antileishmanial assay; assay type: cell-based; conditions: for L. donovani IC50 / L. donovani IC90: promastigotes, 26°C, 72 hours; for IC50 / IC90: Leishmania donovani, 72 h; for IC50: read-out: L. donovani IC50; for IC90: read-out: L. donovani IC90
Method in brief: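 L. donovani promastigote culture at 2×10^6 cells/mL exposed to diluted test compound in 96-well format. Incubation 26°C, 72 h. Growth read by Alamar blue. IC50 computed from the growth-inhibition curve. Pentamidine and amphotericin B served as reference agents.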

[5] = test system: Cryptococcus neoformans ATCC 90113; experiment: Antimicrobial susceptibility assay, C. neoformans; assay type: cell-based; conditions: for C. neoformans IC50: first value of IC50/MIC, 50% inhibition of growth; for C. neoformans MIC: second value of IC50/MIC, no detectable growth
Method in brief: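 Modified CLSI broth dilution. Test compound in DMSO, serially diluted in 20% DMSO/saline, duplicate wells. Inoculum in assay medium to target CFU/mL, with growth, solvent and media controls. Absorbance at 630 nm before and after incubation. IC50 from percent growth vs concentration. MIC is the lowest concentration without detectable growth. MFC comes from 5 μL of clear wells plated on agar, no growth. Amphotericin B control.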

[6] = test system: Escherichia coli ATCC 35218; experiment: Antimicrobial susceptibility assay, E. coli; assay type: cell-based; conditions: for E. coli IC50: first value of IC50/MIC
Method in brief: (§1)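 Modified CLSI broth dilution with test compound dissolved in DMSO and serially diluted in 20% DMSO/saline, in duplicate. Inoculum prepared to target CFU/mL. Plates read at 630 nm before and after incubation. IC50 from percent growth vs concentration. MIC is the lowest concentration with no detectable growth. MBC is the lowest concentration giving no growth when 5 μL from clear wells is subcultured on agar. Ciprofloxacin control.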

[7] = test system: methicillin-resistant Staphylococcus aureus ATCC 43300 (MRS); experiment: Antimicrobial susceptibility assay, MRS; assay type: cell-based; conditions: for MRS IC50: first value of IC50/MIC
Method in brief: as §1

[8] = test system: Aspergillus fumigatus ATCC 90906; experiment: Antimicrobial susceptibility assay, A. fumigatus; assay type: cell-based; conditions: for A. fumigatus IC50: first value of IC50/MIC
Method in brief: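 Modified CLSI broth dilution. Test compound dissolved in DMSO, serially diluted in 20% DMSO/saline and plated in duplicate. Inoculum prepared in assay medium to target CFU/mL. Fluorescence (544ex/590em) read before and after incubation. IC50 from percent growth vs concentration. MIC is the lowest concentration with no detectable growth. MFC is taken from 5 μL of each clear well subcultured on agar. Amphotericin B control.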

[9] = test system: Mycobacterium intracellulare ATCC 23068; experiment: Antimicrobial susceptibility assay, M. intracellulare; assay type: cell-based; conditions: for M. intracellulare IC50: first value of IC50/MIC
Method in brief: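 Modified Alamar Blue procedure within modified CLSI methods. Test compound in DMSO, serially diluted in 20% DMSO/saline, duplicate wells. Inoculum in assay medium to target CFU/mL. Fluorescence 544ex/590em read before and after incubation. IC50 from percent growth vs concentration. MIC is the lowest concentration with no detectable growth. MBC from 5 μL of clear wells subcultured on agar. Ciprofloxacin control.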

[10] = test system: SK-MEL: Human malignant melanoma; experiment: Cytotoxicity assay; assay type: cell-based; conditions: for SK-MEL IC50: 48 hours, Neutral Red
Method in brief: (§2)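 ATCC-sourced cells seeded at 25000 cells/well and incubated 24 h. Test compound was then added at various concentrations for a further 48 h. Viable cells were measured by a modified Neutral Red procedure. IC50 was determined from dose-response curves of percent growth inhibition. Doxorubicin was the positive control and DMSO the vehicle control.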

[11] = test system: KB: Human epidermoid carcinoma; experiment: Cytotoxicity assay; assay type: cell-based; conditions: for KB IC50: 48 hours, Neutral Red
Method in brief: as §2

[12] = test system: BT-549: Human ductal carcinoma; experiment: Cytotoxicity assay; assay type: cell-based; conditions: for BT-549 IC50: 48 hours, Neutral Red
Method in brief: as §2

[13] = test system: SK-OV-3: Human ovarycarcinoma; experiment: Cytotoxicity assay; assay type: cell-based; conditions: for SK-OV-3 IC50: 48 hours, Neutral Red
Method in brief: as §2

[14] = test system: LLC-PK11: Pig kidney epithelial; experiment: Cytotoxicity assay; assay type: cell-based; conditions: 48 hours; Neutral Red
Method in brief: as §2

Row | Compound | P. falciparum D6 IC50 [1] [µg/mL] | P. falciparum W2 IC50 [2] [µg/mL] | VERO cells IC50 [3] | L. donovani IC50 [4] [µg/mL] | L. donovani IC90 [4] [µg/mL] | C. neoformans IC50 [5] [µg/mL] | C. neoformans MIC [5] [µg/mL] | E. coli IC50 [6] | MRS IC50 [7] | A. fumigatus IC50 [8] | M. intracellulare IC50 [9] | SK-MEL IC50 [10] [µg/mL] | KB IC50 [11] [µg/mL] | BT-549 IC50 [12] [µg/mL] | SK-OV-3 IC50 [13] [µg/mL] | LLC-PK11 IC50 [14] [µg/mL] | other results
1 | 6-Hydroxy-5-normethylbudmunchiamine K [Compound 4] | 0.12 | 0.27 | NC (NC = Not cytotoxic (up to the maximum dose tested of 4760 ng/mL)) | 2.1 | 7 | 6.0 | 10.0 | -/- (- =Not Active) | 20.0 µg/mL | -/- (- =Not Active) | 20.0 µg/mL | 5.7 | 5.4 | 6.0 | 6.2 | 6.0 | antimicrobial activity against C. neoformans in words [5]: weakly active
2 | 6-Hydroxybudmunchiamine K [Compound 2] | 0.16 | 0.22 | NC (NC = Not cytotoxic (up to the maximum dose tested of 4760 ng/mL)) | 3.4 | 7 | 10.0 | 20.0 | -/- (- =Not Active) | -/- (- =Not Active) | -/- (- =Not Active) | -/- (- =Not Active) | 5.8 | 6.0 | 6.0 | 6.5 | 5.3 | antimicrobial activity against C. neoformans in words [5]: weakly active
3 | C[C@@H]1[C@H](O)[C@@H](C)/C=C/C=C/C=C/C=C/C=C/C=C/C=C/[C@H](O[C@@H]2O[C@H](C)[C@@H](O)[C@H](N)[C@@H]2O)C[C@@H]2O[C@](O)(C[C@@H](O)C[C@@H](O)[C@H](O)CC[C@@H](O)C[C@@H](O)CC(=O)O[C@H]1C)C[C@H](O)[C@H]2C(=O)O [Amphotericin B, amphotericin B, reference compound] |  |  |  |  |  |  |  |  |  |  |  |  |  |  |  |  | IC50 [4]: 0.32 µg/mL (≈ 0.346 µM); IC90 [4]: 0.8 µg/mL (≈ 0.866 µM); IC50 ([5]; Cryptococcus neoformans, ATCC90113, read-out: C. neoformans IC50): 0.8 µg/mL (≈ 0.866 µM); MIC ([5]; Cryptococcus neoformans, ATCC90113, read-out: C. neoformans MIC): 1.25 µg/mL (≈ 1.35 µM); IC50 ([8]; Aspergillus fumigatus, ATCC90906, read-out: A. fumigatus IC50): 0.6 µg/mL (≈ 0.649 µM); MIC ([8]; Aspergillus fumigatus, ATCC90906, read-out: A. fumigatus MIC): 1.25 µg/mL (≈ 1.35 µM)
4 | C[C@@H]1CC[C@H]2[C@@H](C)C(=O)O[C@@H]3O[C@@]4(C)CC[C@@H]1[C@]32OO4 [Artemisinin, artemisinin, reference compound] |  |  |  |  |  |  |  |  |  |  |  |  |  |  |  |  | IC50 [1]: 0.01 µg/mL (≈ 0.0354 µM); IC50 [2]: 0.006 µg/mL (≈ 0.0213 µM); IC50 ([3]; read-out: VERO cells IC50): > 4.76 µg/mL
5 | CCN(CC)CCCC(C)Nc1ccnc2cc(Cl)ccc12 (stereo not drawn) [Chloroquine, chloroquine, reference compound] |  |  |  |  |  |  |  |  |  |  |  |  |  |  |  |  | IC50 [1]: 0.015 µg/mL (≈ 0.0469 µM); IC50 [2]: 0.135 µg/mL (≈ 0.422 µM); IC50 ([3]; read-out: VERO cells IC50): > 4.76 µg/mL
6 | O=C(O)c1cn(C2CC2)c2cc(N3CCNCC3)c(F)cc2c1=O [Ciprofloxacin, ciprofloxacin, reference compound] |  |  |  |  |  |  |  |  |  |  |  |  |  |  |  |  | IC50 ([6]; Escherichia coli, ATCC35218, read-out: E. coli IC50): 0.004 µg/mL (≈ 0.0121 µM); IC50 ([7]; Staphylococcus aureus, ATCC43300, read-out: MRS IC50): 0.09 µg/mL (≈ 0.272 µM); MIC ([7]; Staphylococcus aureus, ATCC43300, read-out: MRS MIC): 0.5 µg/mL (≈ 1.51 µM); IC50 ([9]; Mycobacterium intracellulare, ATCC23068, read-out: M. intracellulare IC50): 0.5 µg/mL (≈ 1.51 µM); MIC ([9]; Mycobacterium intracellulare, ATCC23068, read-out: M. intracellulare MIC): 1 µg/mL (≈ 3.02 µM)
7 | CCCCCCCCCCCCCCCC1CC(=O)NCCCN(C)CCCCN(C)CCCN1 (stereo not drawn) [Compound 3, 5-Normethylbudmunchiamine K] | 0.14 | 0.21 | 3 µg/mL | 0.8 | 1.3 | 1.0 | 2.5 | 6.5 µg/mL | 6.5 µg/mL | -/- (- =Not Active) | 4.0 µg/mL | 2.0 | 2.3 | 2.0 | 4.8 | 2.5 | antileishmanial activity compared with pentamidine ([4]; in words): more potent than pentamidine; E. coli MIC ([6]; second value of IC50/MIC): 10.0 µg/mL; MRS MIC ([7]; second value of IC50/MIC): 10.0 µg/mL; M. intracellulare MIC ([9]; second value of IC50/MIC): 20.0 µg/mL
8 | COc1cccc2c1C(=O)c1c(O)c3c(c(O)c1C2=O)C[C@@](O)(C(=O)CO)C[C@@H]3O[C@H]1C[C@H](N)[C@H](O)[C@H](C)O1 [Doxorubicin, reference compound] |  |  |  |  |  |  |  |  |  |  |  |  |  |  |  |  | IC50 ([3]; 48 h, read-out: VERO IC50): > 5 µg/mL; IC50 ([10]; Homo sapiens, 48 h, read-out: SK-MEL IC50): 0.85 µg/mL (≈ 1.56 µM); IC50 ([11]; Homo sapiens, 48 h, read-out: KB IC50): 0.9 µg/mL (≈ 1.66 µM); IC50 ([12]; Homo sapiens, BT-549, 48 h, read-out: BT-549 IC50): 0.9 µg/mL (≈ 1.66 µM); IC50 ([13]; Homo sapiens, SK-OV-3, 48 h, read-out: SK-OV-3 IC50): 0.9 µg/mL (≈ 1.66 µM)
9 | N=C(N)c1ccc(OCCCCCOc2ccc(C(=N)N)cc2)cc1 [Pentamidine, reference compound] |  |  |  |  |  |  |  |  |  |  |  |  |  |  |  |  | IC50 [4]: 2.1 µg/mL (≈ 6.17 µM); IC90 [4]: 4 µg/mL (≈ 11.7 µM)
